From PMC10938339 (ACS Omega, 2024)
Where two headings read alike, the source gives them in different places.

Legend:
PPT1 [1] = conditions: cited from earlier work
PPT1 [2] = target: T1, PPT1 (Homo sapiens, UniProt P50897); experiment: biochemical; conditions: for IC50: IC50 (95 % CI)
T1 sequence (P50897 28-306): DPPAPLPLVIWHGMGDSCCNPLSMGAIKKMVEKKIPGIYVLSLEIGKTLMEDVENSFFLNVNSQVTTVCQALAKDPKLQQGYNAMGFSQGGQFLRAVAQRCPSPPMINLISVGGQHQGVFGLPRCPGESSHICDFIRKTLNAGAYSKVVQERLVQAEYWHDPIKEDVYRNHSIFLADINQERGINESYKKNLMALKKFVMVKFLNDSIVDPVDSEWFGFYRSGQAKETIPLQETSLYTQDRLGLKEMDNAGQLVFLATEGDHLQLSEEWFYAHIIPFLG

PPT1 in HepG2 cells = target: T2, PPT1 in HepG2 cells (Homo sapiens, UniProt P50897); experiment: PPT1 inhibition in HepG2 cells; format: cell-based; conditions: intact cells treated 5 h, activity relative to DMSO control
T2 sequence (P50897 28-306): T1 sequence (P50897 28-306)
Outline: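 HepG2 cells in DMEM + 10% FBS (37 °C, 5% CO2) were seeded overnight, then exposed to compound in medium for 5 h. They were lysed in MPER with protease inhibitor and 0.5% Triton X-100, spun at 14,000 rpm for 15 min, and protein-normalised. Lysates were assayed with MU-6S-Palm-βGlc plus β-glucosidase (4-MU fluorescence, Ex 365/Em 448, 4-MU standard curve). Biological duplicates, technical triplicates; activity relative to DMSO.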

[3] = target: T3, PPT1 in HepG2 cell extracts (Homo sapiens, UniProt P50897); experiment: PPT1 inhibition in HepG2 cell extracts; format: biochemical; conditions: cell extracts treated 1 h
T3 sequence (P50897 28-306): T1 sequence (P50897 28-306)
Outline: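 HepG2 lysates, prepared as for cells (MPER, protease inhibitor, 0.5% Triton X-100, 14,000 rpm spin), were treated directly with compound for 1 h. PPT1 activity was then read with the MU-6S-Palm-βGlc/β-glucosidase assay, measuring 4-methylumbelliferone fluorescence. Biological duplicates with technical triplicates; percent activity expressed relative to DMSO control.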

[4] = cited from earlier work
[5] = cited from earlier work; remark: listed apart in the source
[6] = system: neuroblastoma SH-SY5Y cell line; format: cell-based, human; conditions: 48 h treatment, alamarBlue 18 h; NA = not active

| IC50 (PPT1 [2]) [µM] | Compound | further results |
| --- | --- | --- |
| 236 | Cn1nnc2c(C(N)=O)ncn2c1=O [Temozolomide] | – |
| 647 | COc1cc(C=O)ccc1O [Vanillin] | – |
| ~156 | C[C@@H]1O[C@@H](OC[C@H]2O[C@@H](Oc3c(-c4ccc(O)c(O)c4)oc4cc(O)cc(O)c4c3=O)[C@H](O)[C@@H](O)[C@@H]2O)[C@H](O)[C@H](O)[C@H]1O [Rutin trihydrate] | – |
| 0.0118 | CCCCCCCCCC[C@@H]1C(=O)O[C@H]1CCc1ccc(OC)c(OC)c1 [Palmostatin B] | PPT1 inhibition in HepG2 cells (in words) (PPT1 in HepG2 cells): poor PPT1 inhibition; PPT1 inhibition in HepG2 cell extracts (in words) [3]: inhibited PPT1 in cell extracts |
| > 100 | CN(C)[C@@H]1C(O)=C(C(N)=O)C(=O)[C@@]2(O)C(O)=C3C(=O)c4c(O)cccc4[C@@](C)(O)[C@H]3C[C@@H]12 [Tetracycline] | – |
| ~169 | CCN(CC)CCCC(C)Nc1c2ccc(Cl)cc2nc2ccc(OC)cc12 (centres unmarked) [Quinacrine] | – |
| 63.3 | CO[C@H]1/C=C/O[C@@]2(C)Oc3c(C)c(O)c4c(O)c(c(/C=N/N5CCN(C6CCCC6)CC5)c(O)c4c3C2=O)NC(=O)/C(C)=C\C=C\[C@H](C)[C@H](O)[C@@H](C)[C@@H](O)[C@@H](C)[C@H](OC(C)=O)[C@@H]1C [Rifapentine] | – |
| 179 | Cc1ccc(C(=O)c2cc(O)c(O)c([N+](=O)[O-])c2)cc1 [Tolcapone] | blood–brain barrier penetration [5]: can penetrate the blood–brain barrier |
| > 100 | CC(CN1c2ccccc2Sc2ccccc21)N(C)C (centres unmarked) [Promethazine] | – |

Further lines, the compound ahead of its results:

| Compound | IC50 (PPT1 [2]) [µM] | further results |
| --- | --- | --- |
| CC(C)(C)NC1CCN(c2cc(NCc3ccc(Cl)cc3)nc3ccccc23)CC1 [GNS561] | – | PPT1 inhibition (PPT1 [1]; 1 μM after 3 h): 25%; PPT1 inhibition (PPT1 [1]; 1 μM after 72 h): 50% |
| Cc1ncc([N+](=O)[O-])n1CCO [Metronidazole] | > 100 | – |
| CCN(CC)CCNc1ccc(CO)c2sc3ccccc3c(=O)c12 [Hycanthone] | 111 | – |
| CCCCCCCCCCC[C@@H](C[C@@H]1OC(=O)[C@H]1CCCCCC)OC(=O)[C@H](CC(C)C)NC=O [Orlistat] | 0.179 | % Inhibition (PPT1 [2]; Spectrum Collection library screen, substrate 20 μM): 90.7%; PPT1 inhibition in HepG2 cells (in words) (PPT1 in HepG2 cells): poor PPT1 inhibition; oral absorption [4]: poorly orally absorbed; PPT1 inhibition in HepG2 cell extracts (in words) [3]: inhibited PPT1 in cell extracts |
| Cc1ncc([N+](=O)[O-])n1CC(O)CCl (centres unmarked) [Ornidazole] | > 100 | – |
| CCN(CC)Cc1cc(Nc2ccnc3cc(Cl)ccc23)ccc1O [Amodiaquine] | 344 | – |
| CCOC(=O)[N-]c1cn(N2CCOCC2)n[o+]1 [Molsidomine] | > 100 | – |
| OC(c1cc(C(F)(F)F)nc2c(C(F)(F)F)cccc12)C1CCCCN1 (centres unmarked) [Mefloquine] | – | inhibition at 125 µM (PPT1 [2]; compound 125 μM): ≤ 50% |
| CCN(CC)CCCC(C)Nc1ccnc2cc(Cl)ccc12 (centres unmarked) [Chloroquine] | 47.2 | – |
| CCN(CCO)CCCC(C)Nc1ccnc2cc(Cl)ccc12 (centres unmarked) [Hydroxychloroquine] | 109 | SH-SY5Y IC50 [6]: did not reach a 50% decrease in cell viability at the highest concentration tested |
| TVB-3166 | – | PPT1 inhibition (in words) (PPT1 [2]; FASN inhibitors tested against PPT1): did not inhibit PPT1 |
